# Measurements pooled from the literature.
# Compare with care: the assays were run in different laboratories.
# Organism: Staphylococcus aureus
# Read-out: microbial growth
Compound,test,test system,conditions,MIC
c1ccc(CSc2nc3ccc(-c4ccccc4)cc3cc2CNCCC2CCN(C3CCCC3)CC2)cc1,broth dilution,,,8 µg/mL
CCCCCCC#Cc1cncc(-c2nnc(SCc3cc([N+](=O)[O-])cc([N+](=O)[O-])c3)n2CCCN)c1,broth dilution,ATCC29213,,8 µg/mL
COc1ccc(-n2nc(C(=O)c3ccc(Nc4cnccn4)cc3)sc2=N)cc1,broth dilution,ATCC25923,,6.25 µg/mL
[H]/N=C(\N/C(=N/[H])NCCCCCCNC(=N)NC(=N)Nc1ccc(Cl)cc1)Nc1ccc(Cl)cc1,,MSSA,,0.5 µM
CCCCCCC#Cc1cncc(-c2nnc(SCc3cc(C(F)(F)F)cc(C(F)(F)F)c3)n2CCCN)c1,broth dilution,MRSA,,4 µg/mL
CC[C@H]1OC(=O)[C@H](C)[C@@H](O[C@H]2C[C@@](C)(OC)[C@@H](O)[C@H](C)O2)[C@H](C)[C@@H](O[C@@H]2O[C@H](C)C[C@H](N(C)C)[C@H]2O)[C@](C)(O)C[C@@H](C)C(=O)[C@H](C)[C@@H](O)[C@]1(C)O,broth dilution,ATCCBAA44 BAA44,,> 64 µg/mL
O=C(N[C@H](CO)[C@H](O)c1ccc([N+](=O)[O-])cc1)C(Cl)Cl,broth dilution,ATCC25923,,6.25 µg/mL
COc1cccc(OC)c1C(=O)N[C@@H]1C(=O)N2[C@@H]1SC(C)(C)[C@@H]2C(=O)O,broth dilution,ATCCBAA44 BAA44,,> 64 µg/mL
O=C1/C(=C/c2ccc3ccccc3c2O)NC(=S)N1c1ccccc1,broth dilution,ATCC6538,,22 µg/mL
CCN1CCC(CCNCc2cc3cc(Br)ccc3nc2SCc2ccccc2)CC1,broth dilution,,,32 µg/mL
CCCCCCCCCCCC[N+](C)(C)Cc1ccccc1,,ATCC33591 MRSA,drug-resistant strain,32 µM
Cc1ccc2[nH]nc(-c3nnc(Nc4ccc(C)c(C)c4)s3)c2c1,,ATCC29213,,94.2 µg/mL
CC[C@H]1OC(=O)[C@H](C)[C@@H](O[C@H]2C[C@@](C)(OC)[C@@H](O)[C@H](C)O2)[C@H](C)[C@@H](O[C@@H]2O[C@H](C)C[C@H](N(C)C)[C@H]2O)[C@](C)(O)C[C@@H](C)/C(=N\OCOCCOC)[C@H](C)[C@@H](O)[C@]1(C)O,agar dilution,ATCC25923,,2 µg/mL
Cc1ccc2[nH]nc(-c3nnc(Nc4ccc(C(F)(F)F)cc4)s3)c2c1,,ATCC29213,,14.4 µg/mL
CCC[C@@H]1C[C@@H](C(=O)N[C@@H]([C@H]2O[C@H](SC)[C@H](O)[C@@H](O)[C@H]2O)[C@@H](C)O)N(C)C1,broth dilution,USA300,,2 µg/mL
CCCCCCCCN=c1ccn(CCCCCCCCCCn2ccc(=NCCCCCCCC)cc2)cc1,,MRSA USA300,drug-resistant strain,0.5 µM
c1ccc(CSc2nc3ccccc3cc2CNCc2ccc(N3CCCCC3)cc2)cc1,broth dilution,,,> 128 µg/mL
CC(=O)C1=NN(c2ccccc2)C(=C(C#N)C(=O)c2ccc(Nc3cnccn3)cc2)S1,broth dilution,ATCC25923,,50 µg/mL
C=C[C@]1(C)C[C@@H](OC(=O)CS[C@@H]2C[C@H]3CC[C@@H](C2)N3C)[C@]2(C)[C@H](C)CC[C@]3(CCC(=O)[C@H]32)[C@@H](C)[C@@H]1O,agar dilution,ATCC43300,,0.0625 µg/mL
CC1(C)S[C@@H]2[C@H](NC(=O)[C@H](N)c3ccc(O)cc3)C(=O)N2[C@H]1C(=O)O,broth dilution,USA300,,64 µg/mL
CCCCCCC#Cc1cncc(-c2nnc(SCc3ccc([N+](=O)[O-])cc3)n2CCCN)c1,broth dilution,MRSA,,8 µg/mL
COc1cc2cc(CNCCC3CCN(C4CCCC4)CC3)c(SCc3ccccc3)nc2c(OC)c1OC,broth dilution,,,> 128 µg/mL
CN[C@H](CC(C)C)C(=O)N[C@H]1C(=O)N[C@@H](CC(N)=O)C(=O)N[C@H]2C(=O)N[C@H]3C(=O)N[C@H](C(=O)N[C@H](C(=O)O)c4cc(O)cc(O)c4-c4cc3ccc4O)[C@H](O)c3ccc(c(Cl)c3)Oc3cc2cc(c3O[C@@H]2O[C@H](CO)[C@@H](O)[C@H](O)[C@H]2O[C@H]2C[C@](C)(N)[C@H](O)[C@H](C)O2)Oc2ccc(cc2Cl)[C@H]1O,broth dilution,ATCCBAA44 BAA44,,1 µg/mL
CCCCCCC#Cc1cncc(-c2nnc(SCc3ccc(Cl)cc3)n2CCCN)c1,broth dilution,MRSA,,4 to 8 µg/mL
COc1ccc(N2N=C(C(=O)c3ccc(Nc4cnccn4)cc3)SC2=C(C#N)C#N)cc1,broth dilution,ATCC25923,,3.12 µg/mL
CC(=O)c1ccc2cc(S(=O)(=O)Nc3ccc(Br)cc3)ccc2c1,broth dilution,ATCC25923,,20000 µg/mL
CC(=O)NC[C@H]1CN(c2ccc(N3CCOCC3)c(F)c2)C(=O)O1,,MRSA,,1 µg/mL
C[C@H]1COc2c(N3CCN(C)CC3)c(F)cc3c(=O)c(C(=O)O)cn1c23,broth dilution,ATCCBAA44,18 h,50 µM
Cc1onc(-c2ccccc2)c1C(=O)N[C@@H]1C(=O)N2[C@@H]1SC(C)(C)[C@@H]2C(=O)O,,ATCC29213 MSSA,drug-resistant strain,0.25 µg/mL
CC1(C)S[C@@H]2[C@H](NC(=O)[C@H](N)c3ccccc3)C(=O)N2[C@H]1C(=O)O,agar dilution,ATCC43300,,> 128 µg/mL
CC(=O)NC[C@H]1CN(c2ccc(N3CCOCC3)c(F)c2)C(=O)O1,broth dilution,ATCC29213,,1 µg/mL
CCCCCCC#Cc1cncc(-c2nnc(SCc3cc([N+](=O)[O-])cc([N+](=O)[O-])c3)n2CCOC2OC(CN)C(O)C2O)c1 (stereo not drawn),broth dilution,ATCC29213,,> 64 µg/mL
Cc1ccc2[nH]nc(-c3nnc(Nc4ccc(Br)cc4)s3)c2c1,,ATCC29213,,154 µg/mL
CN[C@H](CC(C)C)C(=O)N[C@H]1C(=O)N[C@@H](CC(N)=O)C(=O)N[C@H]2C(=O)N[C@H]3C(=O)N[C@H](C(=O)N[C@H](C(=O)O)c4cc(O)cc(O)c4-c4cc3ccc4O)[C@H](O)c3ccc(c(Cl)c3)Oc3cc2cc(c3O[C@@H]2O[C@H](CO)[C@@H](O)[C@H](O)[C@H]2O[C@H]2C[C@](C)(N)[C@H](O)[C@H](C)O2)Oc2ccc(cc2Cl)[C@H]1O,,MRSA,,0.5 µg/mL
Brc1ccc2nc(SCc3ccccc3)c(CNCc3ccc(CN4CCCC4)cc3)cc2c1,broth dilution,,,32 µg/mL
CN[C@H](CC(C)C)C(=O)N[C@H]1C(=O)N[C@@H](CC(N)=O)C(=O)N[C@H]2C(=O)N[C@H]3C(=O)N[C@H](C(=O)N[C@H](C(=O)O)c4cc(O)cc(O)c4-c4cc3ccc4O)[C@H](O)c3ccc(c(Cl)c3)Oc3cc2cc(c3O[C@@H]2O[C@H](CO)[C@@H](O)[C@H](O)[C@H]2O[C@H]2C[C@](C)(N)[C@H](O)[C@H](C)O2)Oc2ccc(cc2Cl)[C@H]1O,broth dilution,MRSA,,0.67 µM
CC1(C)S[C@@H]2[C@H](NC(=O)[C@H](N)c3ccccc3)C(=O)N2[C@H]1C(=O)O,broth dilution,ATCC25923,12 h,0.13 µg/mL
COc1c(N2C[C@@H]3CCCN[C@@H]3C2)c(F)cc2c(=O)c(C(=O)O)cn(C3CC3)c12,agar dilution,ATCC25923,,0.0625 µg/mL
Cc1ccc2[nH]nc(-c3nnc(Nc4cc(Cl)cc(Br)c4)s3)c2c1,,ATCC29213,,204 µg/mL
